Results: ChEMBL document CHEMBL4392827, “Tryptamine derivatives disarm colistin resistance in polymyxin-resistant gram-negative bacteria” (Bioorg Med Chem, 2019)

system: Acinetobacter baumannii; test: Potentiation of colistin-induced antimicrobial activity against colistin-resistant Acinetobacter baumannii ATCC 17978 expressing mcr1 gene assessed as fold reduction in colistin MIC at 60 uM after 18 hrs by broth microdilution assay; format: functional; conditions: not given
How it was run: (§1)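 Checkerboard-style resensitization following adapted CLSI broth microdilution. Bacteria were grown 4–6 h in CAMHB and subcultured to 5×10^5 CFU/mL. Adjuvant was added from DMSO stock and held constant while colistin was serially diluted in the dosed subculture. Plates were incubated stationary at 37°C for 18 h, then MICs were read. Fold reduction was taken relative to the colistin MIC without adjuvant.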

Row | SMILES | fold change (FC)
1 | O=C(NCCc1c[nH]c2cc(F)ccc12)c1cc(Br)c(Br)[nH]1 | 32
2 | O=C(NCc1ccc2cc[nH]c2c1)c1cc(Br)c(Br)[nH]1 | 32
3 | Cc1cccc2c(CCNC(=O)c3cc(Br)c(Br)[nH]3)c[nH]c12 | 32
4 | O=C(NCCc1c[nH]c2ccccc12)c1cc(Br)c(Br)[nH]1 | 32

system: Klebsiella pneumoniae; test: Potentiation of colistin-induced antimicrobial activity against colistin-resistant Klebsiella pneumoniae isolate A5 assessed as fold reduction in colistin MIC at 60 uM after 18 hrs by broth microdilution assay; format: functional; conditions: not given; how it was run: as §1

Row | SMILES | fold change (FC)
5 | O=C(NCCc1c[nH]c2cc(F)ccc12)c1cc(Br)c(Br)[nH]1 | 256
6 | O=C(NCc1ccc2cc[nH]c2c1)c1cc(Br)c(Br)[nH]1 | 256
7 | Cc1cccc2c(CCNC(=O)c3cc(Br)c(Br)[nH]3)c[nH]c12 | 256
8 | O=C(NCCc1c[nH]c2ccccc12)c1cc(Br)c(Br)[nH]1 | 256

system: Acinetobacter baumannii; test: Toxicity in Acinetobacter baumannii ATCC 17978 expressing mcr1 gene after 18 hrs by broth microdilution assay; format: organism-based; conditions: not given
How it was run: (§2)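 Single-agent MIC per CLSI broth microdilution. Cells from a 4–6 h culture in cation-adjusted Mueller-Hinton broth adjusted to 5 ×10^5 CFU/mL. Compound (DMSO stock) added to 200 μM top concentration and twofold serially diluted six times, with an untreated control row. Plates sealed and incubated stationary at 37°C for 18 h before MIC read.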

Row | SMILES | MIC
9 | O=C(NCCc1c[nH]c2cc(F)ccc12)c1cc(Br)c(Br)[nH]1 | > 200 µM
10 | O=C(NCc1ccc2cc[nH]c2c1)c1cc(Br)c(Br)[nH]1 | > 200 µM
11 | Cc1cccc2c(CCNC(=O)c3cc(Br)c(Br)[nH]3)c[nH]c12 | > 200 µM

system: Klebsiella pneumoniae; test: Potentiation of colistin-induced antimicrobial activity against colistin-resistant Klebsiella pneumoniae B9 assessed as fold reduction in colistin MIC at 60 uM after 18 hrs by broth microdilution assay; format: functional; conditions: not given; how it was run: as §1

Row | SMILES | fold change (FC)
12 | O=C(NCCc1c[nH]c2cc(F)ccc12)c1cc(Br)c(Br)[nH]1 | 64
13 | O=C(NCc1ccc2cc[nH]c2c1)c1cc(Br)c(Br)[nH]1 | 2048
14 | Cc1cccc2c(CCNC(=O)c3cc(Br)c(Br)[nH]3)c[nH]c12 | 512
15 | O=C(NCCc1c[nH]c2ccccc12)c1cc(Br)c(Br)[nH]1 | 2048

system: Acinetobacter baumannii; test: Potentiation of colistin-induced antimicrobial activity against colistin-sensitive Acinetobacter baumannii 5075 assessed as fold reduction in colistin MIC at 60 uM after 18 hrs by broth microdilution assay; format: functional; conditions: not given
How it was run: (§3)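 Bacteria grown 4–6 h in cation-adjusted Mueller-Hinton broth and diluted to 5 ×10^5 CFU/mL. Adjuvant from DMSO stock held at fixed 60 μM while colistin is twofold serially diluted in the same adjuvant-dosed broth. Plates sealed and kept stationary at 37°C for 18 h. Colistin MIC read and fold reduction taken relative to colistin alone.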

Row | SMILES | fold change (FC)
16 | O=C(NCCc1c[nH]c2cc(F)ccc12)c1cc(Br)c(Br)[nH]1 | 2
17 | O=C(NCc1ccc2cc[nH]c2c1)c1cc(Br)c(Br)[nH]1 | 2
18 | Cc1cccc2c(CCNC(=O)c3cc(Br)c(Br)[nH]3)c[nH]c12 | 2
19 | O=C(NCCc1c[nH]c2ccccc12)c1cc(Br)c(Br)[nH]1 | 2

system: Klebsiella pneumoniae; test: Toxicity in Klebsiella pneumoniae B9 after 18 hrs by broth microdilution assay; format: organism-based; conditions: not given; how it was run: as §2

Row | SMILES | MIC
20 | O=C(NCCc1c[nH]c2cc(F)ccc12)c1cc(Br)c(Br)[nH]1 | > 200 µM
21 | O=C(NCc1ccc2cc[nH]c2c1)c1cc(Br)c(Br)[nH]1 | > 200 µM
22 | Cc1cccc2c(CCNC(=O)c3cc(Br)c(Br)[nH]3)c[nH]c12 | > 200 µM

system: Acinetobacter baumannii; test: Potentiation of colistin-induced antimicrobial activity against colistin-resistant Acinetobacter baumannii isolate 3942 assessed as fold reduction in colistin MIC at 60 uM after 18 hrs by broth microdilution assay; format: functional; conditions: not given; how it was run: as §1

Row | SMILES | fold change (FC)
23 | O=C(NCCc1c[nH]c2cc(F)ccc12)c1cc(Br)c(Br)[nH]1 | 512
24 | O=C(NCc1ccc2cc[nH]c2c1)c1cc(Br)c(Br)[nH]1 | 128
25 | Cc1cccc2c(CCNC(=O)c3cc(Br)c(Br)[nH]3)c[nH]c12 | 256
26 | O=C(NCCc1c[nH]c2ccccc12)c1cc(Br)c(Br)[nH]1 | 512

system: Acinetobacter baumannii; test: Potentiation of colistin-induced antimicrobial activity against Acinetobacter baumannii ATCC 17978 assessed as fold reduction in colistin MIC at 60 uM after 18 hrs by broth microdilution assay; format: functional; conditions: not given; how it was run: as §3

Row | SMILES | fold change (FC)
27 | O=C(NCCc1c[nH]c2cc(F)ccc12)c1cc(Br)c(Br)[nH]1 | 2
28 | O=C(NCc1ccc2cc[nH]c2c1)c1cc(Br)c(Br)[nH]1 | 2
29 | Cc1cccc2c(CCNC(=O)c3cc(Br)c(Br)[nH]3)c[nH]c12 | 2
30 | O=C(NCCc1c[nH]c2ccccc12)c1cc(Br)c(Br)[nH]1 | 4

system: Escherichia coli; test: Potentiation of colistin-induced antimicrobial activity against Escherichia coli ATCC 25922 assessed as fold reduction in colistin MIC at 60 uM after 18 hrs by broth microdilution assay; format: functional; conditions: not given; how it was run: as §3

Row | SMILES | fold change (FC)
31 | O=C(NCCc1c[nH]c2cc(F)ccc12)c1cc(Br)c(Br)[nH]1 | 2
32 | O=C(NCc1ccc2cc[nH]c2c1)c1cc(Br)c(Br)[nH]1 | 2
33 | Cc1cccc2c(CCNC(=O)c3cc(Br)c(Br)[nH]3)c[nH]c12 | 2
34 | O=C(NCCc1c[nH]c2ccccc12)c1cc(Br)c(Br)[nH]1 | 4

system: Escherichia coli; test: Toxicity in Escherichia coli ATCC 25922 after 18 hrs by broth microdilution assay; format: organism-based; conditions: in vitro; how it was run: as §2

Row | SMILES | MIC
35 | O=C(NCCc1c[nH]c2cc(F)ccc12)c1cc(Br)c(Br)[nH]1 | > 200 µM
36 | O=C(NCc1ccc2cc[nH]c2c1)c1cc(Br)c(Br)[nH]1 | > 200 µM
37 | Cc1cccc2c(CCNC(=O)c3cc(Br)c(Br)[nH]3)c[nH]c12 | > 200 µM

system: Acinetobacter baumannii; test: Toxicity in Acinetobacter baumannii 4106 after 18 hrs by broth microdilution assay; format: organism-based; conditions: in vitro; how it was run: as §2

Row | SMILES | MIC
38 | O=C(NCCc1c[nH]c2cc(F)ccc12)c1cc(Br)c(Br)[nH]1 | > 200 µM
39 | O=C(NCc1ccc2cc[nH]c2c1)c1cc(Br)c(Br)[nH]1 | > 200 µM
40 | Cc1cccc2c(CCNC(=O)c3cc(Br)c(Br)[nH]3)c[nH]c12 | > 200 µM

system: Escherichia coli; test: Potentiation of colistin-induced antimicrobial activity against colistin-resistant Escherichia coli ATCC 25922 expressing mcr1 gene assessed as fold reduction in colistin MIC at 60 uM after 18 hrs by broth microdilution assay; format: functional; conditions: not given; how it was run: as §1

Row | SMILES | fold change (FC)
41 | O=C(NCCc1c[nH]c2cc(F)ccc12)c1cc(Br)c(Br)[nH]1 | 8
42 | O=C(NCc1ccc2cc[nH]c2c1)c1cc(Br)c(Br)[nH]1 | 8
43 | Cc1cccc2c(CCNC(=O)c3cc(Br)c(Br)[nH]3)c[nH]c12 | 8
44 | O=C(NCCc1c[nH]c2ccccc12)c1cc(Br)c(Br)[nH]1 | 8

system: Acinetobacter baumannii; test: Potentiation of colistin-induced antimicrobial activity against colistin-resistant Acinetobacter baumannii isolate 3941 assessed as fold reduction in colistin MIC at 60 uM after 18 hrs by broth microdilution assay; format: functional; conditions: not given; how it was run: as §1

Row | SMILES | fold change (FC)
45 | O=C(NCCc1c[nH]c2cc(F)ccc12)c1cc(Br)c(Br)[nH]1 | 512
46 | O=C(NCc1ccc2cc[nH]c2c1)c1cc(Br)c(Br)[nH]1 | 128
47 | Cc1cccc2c(CCNC(=O)c3cc(Br)c(Br)[nH]3)c[nH]c12 | 256
48 | O=C(NCCc1c[nH]c2ccccc12)c1cc(Br)c(Br)[nH]1 | 256

system: Acinetobacter baumannii; test: Potentiation of colistin-induced antimicrobial activity against colistin-resistant Acinetobacter baumannii 4106 assessed as fold reduction in colistin MIC at 60 uM after 18 hrs by broth microdilution assay; format: functional; conditions: not given; how it was run: as §1

Row | SMILES | fold change (FC)
49 | O=C(NCCc1c[nH]c2cc(F)ccc12)c1cc(Br)c(Br)[nH]1 | 512
50 | O=C(NCc1ccc2cc[nH]c2c1)c1cc(Br)c(Br)[nH]1 | 256
51 | Cc1cccc2c(CCNC(=O)c3cc(Br)c(Br)[nH]3)c[nH]c12 | 256
52 | O=C(NCCc1c[nH]c2ccccc12)c1cc(Br)c(Br)[nH]1 | 512

system: Klebsiella pneumoniae; test: Potentiation of colistin-induced antimicrobial activity against colistin-resistant Klebsiella pneumoniae isolate C3 assessed as fold reduction in colistin MIC at 60 uM after 18 hrs by broth microdilution assay; format: functional; conditions: not given; how it was run: as §1

Row | SMILES | fold change (FC)
53 | O=C(NCCc1c[nH]c2cc(F)ccc12)c1cc(Br)c(Br)[nH]1 | 512
54 | O=C(NCc1ccc2cc[nH]c2c1)c1cc(Br)c(Br)[nH]1 | 512
55 | Cc1cccc2c(CCNC(=O)c3cc(Br)c(Br)[nH]3)c[nH]c12 | 512
56 | O=C(NCCc1c[nH]c2ccccc12)c1cc(Br)c(Br)[nH]1 | 1024

system: Acinetobacter baumannii; test: Potentiation of colistin-induced antimicrobial activity against colistin-resistant Acinetobacter baumannii isolate 4112 assessed as fold reduction in colistin MIC at 60 uM after 18 hrs by broth microdilution assay; format: functional; conditions: not given; how it was run: as §1

Row | SMILES | fold change (FC)
57 | O=C(NCCc1c[nH]c2cc(F)ccc12)c1cc(Br)c(Br)[nH]1 | 512
58 | O=C(NCc1ccc2cc[nH]c2c1)c1cc(Br)c(Br)[nH]1 | 256
59 | Cc1cccc2c(CCNC(=O)c3cc(Br)c(Br)[nH]3)c[nH]c12 | 256
60 | O=C(NCCc1c[nH]c2ccccc12)c1cc(Br)c(Br)[nH]1 | 512

system: Klebsiella pneumoniae; test: Potentiation of colistin-induced antimicrobial activity against Klebsiella pneumoniae ATCC BAA-2146 expressing NDM1 gene assessed as fold reduction in colistin MIC at 60 uM after 18 hrs by broth microdilution assay; format: functional; conditions: not given; how it was run: as §3

Row | SMILES | fold change (FC)
61 | O=C(NCCc1c[nH]c2cc(F)ccc12)c1cc(Br)c(Br)[nH]1 | 2
62 | O=C(NCc1ccc2cc[nH]c2c1)c1cc(Br)c(Br)[nH]1 | 0
63 | Cc1cccc2c(CCNC(=O)c3cc(Br)c(Br)[nH]3)c[nH]c12 | 2
64 | O=C(NCCc1c[nH]c2ccccc12)c1cc(Br)c(Br)[nH]1 | 2
